Data as given in ChEMBL document CHEMBL4325899, “Synthesis and photocytotoxic activity of [1,2,3]triazolo[4,5-h][1,6]naphthyridines and [1,3]oxazolo[5,4-h][1,6]naphthyridines” (Eur J Med Chem, 2019).

Legend:
[1] = test system: MCF7; assay: Phototoxicity against human MCF7 cells preincubated for 5 mins followed by compound washout and subsequent UV irradiation at 1.5 J/cm2 for 5 mins measured after 72 hrs by MTT assay; assay type: functional, cell-based; conditions: MCF7, light or radiation study
Procedure, shortened: (§1)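 Compounds were diluted in DMSO (0.5% final), applied in triplicate for 5 min, then washed out with PBS. After medium removal, cells were irradiated on ice for 5 min at 365 nm (1.5 J/cm²) and then kept 72 h at 37 °C. Viability was read by MTT at 540 nm and expressed relative to 0.5% DMSO controls given the same treatment. EC50 is the concentration killing 50%, as the mean ± SD of at least three experiments.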

[2] = Dark toxicity against human A375 cells preincubated for 5 mins followed by compound washout and measured after 72 hrs by MTT assay; assay type: cell-based, A-375
Procedure, shortened: (§2)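 Cells were plated and allowed to attach overnight. Compounds were diluted in DMSO (0.5% final), with each concentration in triplicate, and applied for 5 min. Cells were then washed in PBS and given fresh medium. Without irradiation, cells were held 72 h at up to 50 μM. MTT (5 mg/mL stock) was added for 4 h, crystals were dissolved in SDS/HCl overnight, and absorbance was read at 540 nm. CC50 is the concentration killing 50% of cells, taken as the mean of at least three experiments.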

[3] = Dark toxicity against human MCF7 cells preincubated for 5 mins followed by compound washout and measured after 72 hrs by MTT assay; assay type: cell-based; procedure, shortened: as §2
[4] = Solubility of the compound in DMSO; assay type: physicochemical
[5] = test system: MCF-10A; assay: Phototoxicity against human MCF10A cells preincubated for 5 mins followed by compound washout and subsequent UV irradiation at 1.5 J/cm2 for 5 mins measured after 72 hrs by MTT assay; assay type: cell-based; conditions: light or radiation study; procedure, shortened: as §1
[6] = Dark toxicity against human MCF10A cells preincubated for 5 mins followed by compound washout and measured after 72 hrs by MTT assay; assay type: cell-based, MCF-10A; procedure, shortened: as §2
[7] = Dark toxicity against human HT-29 cells preincubated for 5 mins followed by compound washout and measured after 72 hrs by MTT assay; assay type: cell-based; procedure, shortened: as §2
[8] = test system: A-375; assay: Phototoxicity against human A375 cells preincubated for 5 mins followed by compound washout and subsequent UV irradiation at 1.5 J/cm2 for 5 mins measured after 72 hrs by MTT assay; assay type: functional, cell-based; conditions: A-375, light or radiation study; procedure, shortened: as §1
[9] = test system: HT-29; assay: Phototoxicity against human HT-29 cells preincubated for 5 mins followed by compound washout and subsequent UV irradiation at 1.5 J/cm2 for 5 mins measured after 72 hrs by MTT assay; assay type: functional, cell-based; conditions: HT-29, light or radiation study; procedure, shortened: as §1

Row | Compound | EC50 [1] | CC50 at 72 h [2] | CC50 at 72 h [3] | solubility [4] | EC50 [5] | CC50 at 72 h [6] | CC50 at 72 h [7] | EC50 [8] | EC50 [9]
1 | COc1cc(-c2nc3c(nc(C)c4ccc(C)nc43)o2)cc(OC)c1OC | > 50 µM | > 50 µM | > 50 µM | Soluble | > 50 µM | > 50 µM | > 50 µM | > 50 µM | > 50 µM
2 | COc1ccc(-c2nc3c(nc(C)c4ccc(-c5ccccc5OC)nc43)o2)cc1 |  |  |  | Insoluble |  |  |  |  | 
3 | COc1cc(-n2nnc3c4[nH]c(=O)ccc4c(C)nc32)cc(OC)c1OC |  |  |  | Insoluble |  |  |  |  | 
4 | COc1ccc(-c2ccc3c(C)nc4oc(-c5ccc(OC)cc5)nc4c3n2)cc1 |  |  |  | Insoluble |  |  |  |  | 
5 | COc1ccccc1-c1ccc2c(C)nc3c(nnn3-c3ccccc3)c2n1 |  |  |  | Insoluble |  |  |  |  | 
6 | COc1ccc(-c2ccc3c(C)nc4c(nnn4-c4cc(OC)c(OC)c(OC)c4)c3n2)cc1 |  |  |  | Insoluble |  |  |  |  | 
7 | COc1cc(-n2nnc3c4nc(-c5ccccc5)ccc4c(C)nc32)cc(OC)c1OC | > 50 µM | > 50 µM | > 50 µM | Soluble | > 50 µM | > 50 µM | > 50 µM | > 50 µM | > 50 µM
8 | COc1ccc(-c2ccc3c(C)nc4oc(-c5cc(OC)c(OC)c(OC)c5)nc4c3n2)cc1 |  |  |  | Insoluble |  |  |  |  | 
9 | COc1ccc(-c2ccc3c(C)nc4oc(-c5ccccc5)nc4c3n2)cc1 |  |  |  | Insoluble |  |  |  |  | 
10 | COc1cc(-n2nnc3c4nc(C)ccc4c(C)nc32)cc(OC)c1OC |  |  |  | Insoluble |  |  |  |  | 
11 | Cc1nc2oc(-c3ccccc3)nc2c2nc(-c3ccccc3)ccc12 |  |  |  | Insoluble |  |  |  |  | 
12 | Cc1nc2c(nnn2-c2ccccc2)c2nc(-c3ccccc3)ccc12 | > 50 µM | > 50 µM | > 50 µM | Soluble | > 50 µM | > 50 µM | > 50 µM | > 50 µM | > 50 µM
13 | Cc1nc2c(nnn2-c2ccccc2)c2[nH]c(=O)ccc12 | > 50 µM | > 50 µM | > 50 µM | Soluble | > 50 µM | > 50 µM | > 50 µM | > 50 µM | > 50 µM
14 | COc1ccc(-c2nc3c(nc(C)c4ccc(=O)[nH]c43)o2)cc1 |  |  |  | Insoluble |  |  |  |  | 
15 | COc1ccccc1-c1ccc2c(C)nc3c(nnn3-c3cc(OC)c(OC)c(OC)c3)c2n1 | > 50 µM | > 50 µM | > 50 µM | Soluble | > 50 µM | > 50 µM | > 50 µM | > 50 µM | > 50 µM
16 | Cc1ccc2c(C)nc3c(nnn3-c3ccccc3)c2n1 | > 50 µM | > 50 µM | > 50 µM | Soluble | > 50 µM | > 50 µM | > 50 µM | > 50 µM | > 50 µM
17 | COc1cc(-c2nc3c(nc(C)c4ccc(=O)[nH]c43)o2)cc(OC)c1OC |  |  |  | Insoluble |  |  |  |  | 
18 | COc1ccc(-n2nnc3c4nc(-c5ccccc5)ccc4c(C)nc32)cc1 |  |  |  | Insoluble |  |  |  |  | 
19 | COc1ccc(-n2nnc3c4[nH]c(=O)ccc4c(C)nc32)cc1 | > 50 µM | > 50 µM | > 50 µM | Soluble | > 50 µM | > 50 µM | > 50 µM | > 50 µM | > 50 µM
